Screens as filed in PubChem.
Hits are enriched below; roughly 1.8% of the tested compounds scored in any of these assays.
NR2E3 ag-1 = agonists of human nuclear receptor NR2E3; Q9Y5X4; GST-NR2E3/biotin-RetCOR TR-FRET, 1536-well; inhibition of corepressor binding, % at 4.78 µM; 320,000 tested, 0.12% active; AID 2300;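 active = percent inhibition above the cutoff of mean plus 3 SD of all tested compounds, set per screening campaign, cut at about 20% in these data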;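 note: 0% = DMSO wells and 100% = biotin wells as full block of FRET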
Target sequence (Q9Y5X4 whole entry, looked up): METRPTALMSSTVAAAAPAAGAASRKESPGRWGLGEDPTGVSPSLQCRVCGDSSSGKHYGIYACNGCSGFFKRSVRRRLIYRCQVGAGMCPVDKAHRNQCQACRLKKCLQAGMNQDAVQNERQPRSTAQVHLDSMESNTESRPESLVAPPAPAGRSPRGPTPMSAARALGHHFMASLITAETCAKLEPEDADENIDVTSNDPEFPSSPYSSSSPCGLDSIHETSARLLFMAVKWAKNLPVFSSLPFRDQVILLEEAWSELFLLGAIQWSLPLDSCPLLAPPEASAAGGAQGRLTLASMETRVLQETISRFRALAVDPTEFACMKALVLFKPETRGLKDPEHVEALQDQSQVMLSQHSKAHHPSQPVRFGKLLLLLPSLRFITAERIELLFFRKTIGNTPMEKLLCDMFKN
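System: GST-tagged NR2E3 plus biotinylated RetCOR corepressor; Buffer or medium: pH 7.5 Tris-based buffer; Probe or stimulus: RetCOR corepressor, biotinylated, 7 nM; Doses: compound at 4.8 µM, single dose; Schedule: 5 h incubation at 4 °C; Technique: time-resolved FRET; Evaluation: percent inhibition of TR-FRET ratio; Replication: one well per compound, singlicate testing.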
NR2E3 ag-2 = agonists of human NR2E3 nuclear receptor; AID 602229; inhibition of corepressor binding, % at 3.98 µM; 360,000 tested, 0.35% active; CHO-S Gal4-NCOR/VP16-NR2E3 two-hybrid, luciferase;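 active = inhibition above the mean of all tested compounds plus 3 SD, cut at about 70% in these data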;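 note: 0% = DMSO with NR2E3 transfected cells and 100% = cells lacking NR2E3 construct; higher means lower luciferase signal from less NR2E3 corepressor binding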
Gli-Sufu block = antagonists of Gli-Sufu signaling; AID 588413; Sufu-KO-LIGHT fibroblasts, Gli luciferase reporter luminescence; inhibition, % at 5 µM; 340,000 tested, 0.74% active;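 active = inhibition above about 55%, limit read from the data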;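 note: 0% = DMSO-treated cells and 100% = wells with medium but no cells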
GalR3 antag = blocks the human galanin receptor 3. O60755. inhibition, % at 3 µM. 360,000 tested, 0.44% active. HEK293 GalR3-CNG cAMP membrane potential fluorescence; galR3 body fused to GalR1 C-terminus;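 active = inhibition above the screen-wide average plus 3 SD, cut at about 13% in these data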;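 note: forskolin and galanin both at EC90 stimulate the cells; cAMP rise reported by CNG channel membrane potential dye signal; 0% = forskolin plus galanin with DMSO and 100% = forskolin alone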
Target sequence (O60755 1-299 limits assumed): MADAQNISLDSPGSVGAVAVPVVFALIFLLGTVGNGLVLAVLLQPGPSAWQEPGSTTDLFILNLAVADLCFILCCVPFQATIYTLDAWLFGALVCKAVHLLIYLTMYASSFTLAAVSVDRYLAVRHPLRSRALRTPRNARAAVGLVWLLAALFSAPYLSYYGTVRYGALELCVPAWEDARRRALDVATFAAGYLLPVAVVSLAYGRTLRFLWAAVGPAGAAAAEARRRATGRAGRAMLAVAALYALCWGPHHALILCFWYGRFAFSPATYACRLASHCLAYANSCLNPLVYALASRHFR
697 NFkB inh = inhibitors of the PMA/ionomycin-induced NF-kB reporter in 697 B cells; inhibition, % at 4 µM; 330,000 tested, 0.33% active; 697 B-cell NF-kB luciferase reporter, 16 h; in the data active = inhibition above about 35%
Jurkat NFkB inh = inhibitors of the PMA/ionomycin-induced NF-kB reporter in Jurkat cells | PMA/ionomycin-induced NF-kB luciferase reporter, luminescence | inhibition, % at 4 µM | AID 435003 | 330,000 tested, 0.53% active; in the data active = inhibition above about 50%
GalR3 conf = GalR3 (human) antagonism, confirmation | shares compounds with GalR3 antag | HEK293 GalR3 CNG cAMP biosensor, membrane potential fluorescence; galR3 fused to GalR1 carboxy tail; challenged with forskolin and galanin at EC90 | inhibition, % at 3 µM | 1,600 tested, 59% active;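 active = inhibition above the primary screen's cutoff, the mean inhibition of all screened compounds plus 3 SD, cut at about 13% in these data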;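 note: 0% = forskolin plus galanin and 100% = forskolin alone with DMSO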
HEK-CNG parental = acts as nonspecific agonist in parental HEK-CNG cells. 1,600 tested, 10% active. shares compounds with GalR3 antag. activation, % at 3 µM. HEK293-CNG parental cells, cAMP membrane potential fluorescence; normalised: DMSO wells 0%, forskolin wells 100%; in the data active = activation above about 1.3%
Numbers without * were called inactive; / = not tested or not shown; ! = not confirmed by another sample.

SMILES	NR2E3 ag-1	NR2E3 ag-2	Gli-Sufu block	GalR3 antag	697 NFkB inh	Jurkat NFkB inh	GalR3 conf	HEK-CNG parental
CCOC(=O)c1c(C)[nH]c(C)c1S(=O)(=O)NCC1CCN(Cc2ccccc2F)CC1	-0.9	-15.8	18.2	-10.6	-5.8	-0.8	/	/
O=C(/C=C/c1cccc([N+](=O)[O-])c1)Nn1c(-c2ccccc2F)nc2ccccc2c1=O	-2.2	-13.8	9.5	60.9*	-18.9	-23.4	65.2*	0.1
COc1ccc2[nH]c(O)c(N=NC(=N)N)c2c1	-10.5	-4.0	-0.1	14.3*	-2.9	-9.9	3.4	0.0
COc1cc(CNCC(O)c2ccccc2)ccc1OCc1ccc(Cl)nc1 (stereo not drawn)	-1.1	18.9	-7.0	25.5*	5.3	-9.8	42.5*	2.3*
CCOc1ccc(-c2[nH]nc3c2C(c2cccnc2)C(C#N)=C(N)O3)cc1 (stereo not drawn)	2.4	-17.3	4.5	15.9*	23.9	17.2	-1.4	0.3
CCOc1cc(-c2nc3ccccn3c2NCC2CCCO2)ccc1O (stereo not drawn)	-3.4	-10.9	1.2	-4.2	-2.9	4.3	/	/
CCOc1ccc(CO/N=C/c2c(C)[nH]c(=O)[nH]c2=O)cc1	1.6	-9.2	-9.2	22.4*	-7.3	-4.2	21.1*	0.3
CCOC(=O)C1=CCN(S(=O)(=O)c2ccc(Cl)cc2)C1c1cccc(Cl)c1 (stereo not drawn)	/	/	/	-9.0	/	/	/	/
CC(=O)Nc1cccc(C(=O)/C=C/c2ccc(Br)cc2)c1	-2.8	-5.1	-21.8	15.1*	5.0	4.5	30.2*	-0.4
CC(C)(C)c1cc(NS(=O)(=O)c2cccs2)no1	-2.6	24.7	-3.8	-0.7	-17.8	-18.2	/	/
O=[N+]([O-])c1c(Nc2ccc(O)cc2)cc(Cl)c2nonc12	-0.8	22.0	5.1	57.8*	12.0	27.1	51.1*	0.3
COCCNC(=O)C1CC(c2ccccc2C(F)(F)F)=NO1 (stereo not drawn)	1.4	1.3	-0.4	-8.6	11.1	-8.0	/	/
CC(=O)C1=C(C)N(Cc2ccc(F)cc2)C(=S)NC1c1cccc(Br)c1 (stereo not drawn)	/	/	/	-5.8	/	/	/	/
N#Cc1ccccc1Sc1ccccc1C(=O)Nc1ccc2ccccc2c1	-1.6	-17.9	7.8	-5.1	16.5	4.9	/	/
CC(C)CSc1nnc(N)s1	-0.9	2.9	-3.8	13.9*	-5.0	-1.4	5.2	0.2
Cc1ccccc1NC(=O)c1cc(S(=O)(=O)N2CCOCC2)ccc1F	-1.1	-2.8	3.4	13.7*	4.5	-2.4	1.9	0.1
COC(=O)c1[nH]c2c(c1C)C(=O)CC(c1ccc(OC)c(OC)c1)C2 (stereo not drawn)	0.7	1.3	2.0	-8.4	-34.2	-13.9	/	/
C[C@H]1COc2cc(NCCCN3CCOCC3)ccc2S(=O)(=O)N1	/	/	/	-2.5	/	/	/	/
Nc1[nH]c(C(=O)c2ccccc2)c(-c2cccnc2)c1C(=O)c1ccccc1	/	/	/	-6.1	/	/	/	/
CCC(C)c1ccc(OCC(=O)Nc2ccc(CN3CCOCC3)cc2)cc1 (stereo not drawn)	/	-19.0	6.3	18.4*	8.2	14.4	8.9	0.2
CC(=O)N1CCC2(CC1)C(C#N)=C(N)Oc1n[nH]c(C(F)(F)F)c12	-1.9	8.6	-1.9	/	14.0	-12.1	6.4	0.3
Cc1ccc(S(=O)(=O)NCc2cccnc2)s1	0.9	-10.7	0.6	12.8*	-4.8	-7.7	3.3	-0.1
O=C(/C=C/c1cn(-c2ccccc2)nc1-c1cccnc1)NCCN1CCOCC1	-1.7	-27.9	14.5	17.8*	3.7	1.8	14.0*	0.0
COc1cc2c(cc1OC)-c1cc(OCc3cccnc3)nc(=O)n1CC2	/	24.9	-5.8	2.2	/	/	/	/
CCNC(=O)NC(=O)C(C)Oc1ccc(C(=O)OC)cc1 (stereo not drawn)	4.2	-16.7	1.6	19.8*	17.6	6.0	6.1	0.2
SMILES	NR2E3 ag-1	NR2E3 ag-2	Gli-Sufu block	GalR3 antag	697 NFkB inh	Jurkat NFkB inh	GalR3 conf	HEK-CNG parental
O=C(N[C@H](C(=O)N1CCC[C@H]1C(=O)NC1CCCC1)C1CCCCC1)c1cccs1	/	/	/	-7.3	/	/	/	/
CCOC(=O)c1c(-c2ccsc2)csc1N	2.7	1.5	2.9	-0.9	18.4	-17.5	/	/
COC(=O)c1ccc(NC(=O)c2ccc(CN3CCOCC3)cc2)cc1	1.3	-1.4	-5.5	92.3*	-8.7	15.3	4.5	0.0
CC(C)NC(=O)N(C)C[C@@H]1OCc2cn(nn2)CCCC(=O)N([C@@H](C)CO)C[C@H]1C	/	/	/	-6.1	/	/	/	/
COCCn1c(C)cc(C(=O)COc2nc3ccccc3nc2C)c1C	-2.4	37.4	23.9	98.5*	-36.0	6.5	84.9*	-0.2
COc1ccc(CC2(CO)CCN(C(C)Cc3ccc(Cl)cc3)CC2)cc1 (stereo not drawn)	-0.4	-19.6	4.5	2.7	7.9	3.2	/	/
Cn1c(N)c(C(=O)COC(=O)CC(NC(=O)c2ccccc2Cl)c2ccccc2)c(=O)n(C)c1=O (stereo not drawn)	7.0	2.9	-2.3	13.6*	-16.7	-21.1	-3.5	0.3
CN(C(=O)[C@@H](Cc1ccccc1)NC(=O)[C@H]1O[C@@H](n2cnc3c(=O)[nH]c(N)nc32)[C@H](O)[C@@H]1O)C1CCCCC1	/	/	/	-2.0	/	/	/	/
O=c1c2ccccc2nc(/C=C/c2cccc([N+](=O)[O-])c2)n1CCO	0.2	-7.0	19.1	-5.4	0.2	-1.8	/	/
C/C(CCC1CC(C)(C)OC1=O)=N\NC(N)=S (stereo not drawn)	3.1	-24.5	-10.3	13.4*	13.8	-8.2	-1.0	0.2
CCN(Cc1cnn(C)c1)C(=O)c1cc(COc2ccc(F)cc2F)on1	-2.4	-29.7	-9.0	-4.6	8.1	-6.3	/	/
COc1ccc(Nc2nc(Cl)nc(NCCO)n2)cc1	1.8	-2.1	0.5	19.6*	6.8	12.4	-1.1	0.1
COc1ccc(-c2nc(-c3ccccn3)ncc2S(C)(=O)=O)cc1	4.0	-18.9	-10.4	-2.9	-9.1	-8.4	/	/
Cn1c(=O)[nH]c(=O)c2c1nc([N+](=O)[O-])n2Cc1ccccc1	-4.3	23.9	-1.4	-3.4	6.2	10.5	/	/
COc1cccc(-c2cc(C(=O)Nc3ccc(N(C)C(C)=O)cc3)c3cc(Br)ccc3n2)c1	-2.3	-23.3	7.0	18.8*	17.3	2.9	10.2	1.4*
